Measurements published in ChEMBL document CHEMBL2434820, “Design, synthesis, and biological evaluation of novel 2-ethyl-5-phenylthiazole-4-carboxamide derivatives as protein tyrosine phosphatase 1B inhibitors with improved cellular efficacy” (Eur J Med Chem, 2013).
Activity calls are given as the source filed them. The rule behind the calls is not given here.

How the values were obtained:
[1] = target: T1, Tyrosine-protein phosphatase non-receptor type 1 (Rattus norvegicus) (UniProt P20417); experiment: Inhibition of PTP1B in rat L6 cells assessed as insulin-induced Akt phosphorylation at 5 to 10 uM preincubated for 2 hrs followed by insulin challenge for 10 mins by Western blotting analysis; type: cell-based
T1 sequence (whole entry): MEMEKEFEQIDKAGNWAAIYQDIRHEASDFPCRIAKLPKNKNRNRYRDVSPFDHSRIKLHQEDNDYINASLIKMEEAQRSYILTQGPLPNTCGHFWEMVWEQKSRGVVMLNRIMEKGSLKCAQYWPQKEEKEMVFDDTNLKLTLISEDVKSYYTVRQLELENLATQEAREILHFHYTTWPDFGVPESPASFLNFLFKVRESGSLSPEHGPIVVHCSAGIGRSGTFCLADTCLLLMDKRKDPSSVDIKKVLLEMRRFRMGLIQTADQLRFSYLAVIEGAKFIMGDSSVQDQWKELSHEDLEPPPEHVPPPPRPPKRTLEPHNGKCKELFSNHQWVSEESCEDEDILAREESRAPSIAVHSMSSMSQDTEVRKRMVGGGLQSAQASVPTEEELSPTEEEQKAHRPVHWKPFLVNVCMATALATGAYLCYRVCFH
Outline: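 Rat L6 myoblasts were differentiated in DMEM with 2% FBS and used as myotubes 5–7 days later. They were serum-starved 2 h, treated with compound 2 h (0.2% DMSO vehicle), then given 10 nM insulin for 10 min. Lysates were run on 8% SDS-PAGE and immunoblotted for phospho-Akt (Ser473), with β-actin as loading control.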

[2] = target: T2, M-phase inducer phosphatase 2 (Homo sapiens, UniProt P30305); experiment: Inhibition of CDC25B (unknown origin)
T2 sequence (P30305 whole entry): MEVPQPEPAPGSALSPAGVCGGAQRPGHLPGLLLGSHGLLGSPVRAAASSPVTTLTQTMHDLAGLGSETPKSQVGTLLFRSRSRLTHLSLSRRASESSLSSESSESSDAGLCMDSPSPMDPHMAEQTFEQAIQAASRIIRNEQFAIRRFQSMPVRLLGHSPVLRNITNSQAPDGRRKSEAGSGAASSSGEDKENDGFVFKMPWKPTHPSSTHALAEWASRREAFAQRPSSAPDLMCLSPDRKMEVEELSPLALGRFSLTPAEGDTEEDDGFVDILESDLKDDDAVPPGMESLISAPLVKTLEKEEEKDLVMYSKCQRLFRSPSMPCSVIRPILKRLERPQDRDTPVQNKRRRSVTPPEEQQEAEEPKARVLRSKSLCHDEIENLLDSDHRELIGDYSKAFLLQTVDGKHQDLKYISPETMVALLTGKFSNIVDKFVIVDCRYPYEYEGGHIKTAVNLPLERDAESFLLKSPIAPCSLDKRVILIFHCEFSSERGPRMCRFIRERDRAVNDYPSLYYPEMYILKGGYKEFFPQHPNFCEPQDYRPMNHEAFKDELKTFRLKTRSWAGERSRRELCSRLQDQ

[3] = target: T3, Tyrosine-protein phosphatase non-receptor type 1 (Homo sapiens) (UniProt P18031); experiment: Inhibition of PTP1B (unknown origin) expressed in CHO cells over-expressing human IR assessed as increase in insulin-mediated IR-beta phosphorylation preincubated for 2 hrs followed by insulin challenge for 10 mins by Western blotting analysis; type: cell-based
T3 sequence (whole entry): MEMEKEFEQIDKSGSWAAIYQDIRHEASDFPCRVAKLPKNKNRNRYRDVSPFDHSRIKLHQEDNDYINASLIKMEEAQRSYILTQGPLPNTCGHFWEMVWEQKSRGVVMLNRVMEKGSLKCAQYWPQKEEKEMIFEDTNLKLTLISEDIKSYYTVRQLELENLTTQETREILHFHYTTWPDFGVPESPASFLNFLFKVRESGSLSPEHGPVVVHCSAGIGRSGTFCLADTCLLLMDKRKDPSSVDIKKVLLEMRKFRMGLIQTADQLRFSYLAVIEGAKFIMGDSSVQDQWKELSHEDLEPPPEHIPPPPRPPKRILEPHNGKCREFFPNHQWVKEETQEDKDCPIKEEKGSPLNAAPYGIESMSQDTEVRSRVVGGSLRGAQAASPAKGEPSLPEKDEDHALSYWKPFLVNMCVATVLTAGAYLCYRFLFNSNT
Outline: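 CHO cells overexpressing human IR, grown in Ham's F-12 with 10% FBS at 37 °C, 5% CO2. Cells were serum-starved 2 h, then exposed to compound for 2 h (0.2% DMSO vehicle; 1 mM sodium orthovanadate as positive control). They were then stimulated with 10 nM insulin for 10 min. Lysates were run on 8% SDS-PAGE and immunoblotted with anti-pTyr, using β-actin as the loading control.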

[4] = target: T4, Tyrosine-protein phosphatase non-receptor type 2 (Homo sapiens, UniProt P17706); experiment: Inhibition of TCPTP (unknown origin)
T4 sequence (P17706 whole entry): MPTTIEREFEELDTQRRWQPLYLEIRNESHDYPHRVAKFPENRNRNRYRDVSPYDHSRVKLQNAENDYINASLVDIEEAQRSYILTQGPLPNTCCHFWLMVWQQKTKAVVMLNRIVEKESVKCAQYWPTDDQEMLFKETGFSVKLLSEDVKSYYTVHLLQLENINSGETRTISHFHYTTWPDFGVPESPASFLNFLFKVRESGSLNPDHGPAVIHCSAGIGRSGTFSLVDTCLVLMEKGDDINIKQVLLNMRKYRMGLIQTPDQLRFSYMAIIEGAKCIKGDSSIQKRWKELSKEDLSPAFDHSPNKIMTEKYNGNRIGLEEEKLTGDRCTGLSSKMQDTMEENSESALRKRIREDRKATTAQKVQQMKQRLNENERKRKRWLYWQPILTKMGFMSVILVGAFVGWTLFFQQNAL

[5] = target: T1, Tyrosine-protein phosphatase non-receptor type 1 (Rattus norvegicus); experiment: Inhibition of PTP1B in rat L6 cells assessed as insulin-stimulated 2-deoxy-[3H]-deoxy-glucose uptake at 20 uM preincubated for 2 hrs followed by insulin challenge for 30 mins; type: cell-based
Outline: (§1)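 Differentiated L6 myotubes were serum-starved 2 h, treated with compound, then stimulated with 10 nM insulin for 30 min. Cells were washed in HEPES-buffered saline, pH 7.4, and incubated 15 min with 2-deoxy-[3H]-glucose. After ice-cold PBS washes they were lysed in 0.1% Triton X-100 and radioactivity was counted. Data are averages of at least three independent replicates.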

[6] = target: T1, Tyrosine-protein phosphatase non-receptor type 1 (Rattus norvegicus); experiment: Inhibition of PTP1B in rat L6 cells assessed as insulin-induced Akt phosphorylation at 20 uM preincubated for 2 hrs followed by insulin challenge for 10 mins by Western blotting analysis in presence of wortmannin; type: cell-based
Outline: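 Differentiated L6 myotubes were pretreated with 250 nM wortmannin to block PI3K. They then received 20 μM compound for 2 h and were stimulated with or without 10 nM insulin. Akt phosphorylation was read by immunoblot of lysates with anti-phospho-Akt (Ser473).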

[7] = target: T1, Tyrosine-protein phosphatase non-receptor type 1 (Rattus norvegicus); experiment: Inhibition of PTP1B in rat L6 cells assessed as insulin-stimulated 2-deoxy-[3H]-deoxy-glucose uptake at 10 uM preincubated for 2 hrs followed by insulin challenge for 30 mins; type: cell-based; outline: as §1

Compound: O=C(CCc1c[nH]c2ccccc12)N[C@@H](Cc1ccc(OCc2ccccc2)cc1)c1nc(C(=O)Nc2cc(F)ccc2C(=O)O)c(-c2ccccc2)s1
- inhibition [1]: Active
- IC50 [2]: 1620 nM
- inhibition [3]: Dose-dependent effect
- IC50 [4]: 1420 nM
- inhibition [5]: 86%
- inhibition [6]: inactive
- inhibition [7]: 40%
